Published values from different studies.
Protocols differ between the studies behind these lines. Converted amounts (≈) assume the structure as drawn.
Organism: Pseudomonas aeruginosa

SMILES	test	system	setting	endpoint	value
O=C(Sc1cccccc1=O)c1ccccc1C(F)(F)F	microbial growth, broth dilution	ATCC27853		MIC80	> 71.4 µM
CCN1CCN(C(=O)N[C@@H](C(=O)N[C@@H]2C(=O)N3[C@@H]2SC(C)(C)[C@@H]3C(=O)O)c2ccccc2)C(=O)C1=O	microbial growth, well diffusion	PAO1	200 µM	inhibition zone	19 mm
CC(C)Oc1c(NC(=O)c2ccc(NC(=O)[C@H](CC(N)=O)NC(=O)c3ccc(NC(=O)c4cc(C#N)cn4C)cc3)cc2)ccc(C(=O)Nc2ccc(C(=O)O)cc2)c1O	microbial growth	PA14		MIC	> 64 µg/mL
CN1CC(O)=C(C(=O)NC(C(=O)NC2C(=O)N3C2SC(C)(C)C3C(=O)O)c2ccccc2)C1=O (centres unmarked)	microbial growth, well diffusion	PAO1	200 µM	inhibition zone	12.3 mm
COc1cc(C=Cc2cc(-c3ccccc3)nc(O)n2)ccc1O	microbial growth, disc diffusion	ATCC27853	250 µg/mL	inhibition zone	6 mm
O=C(Sc1cccccc1=O)c1ccc(C(F)(F)F)cc1	microbial growth, broth dilution	ATCC27853		MIC80	> 71.4 µM
COc1c(C)c(OCc2ccccc2)c(C)c(O)c1C(=O)/C=C/c1ccccc1	microbial killing, broth dilution	ATCC27853		MBC	> 5000 µg/mL
CC(C)Oc1c(NC(=O)c2ccc(NC(=O)[C@H](CC(N)=O)NC(=O)c3cccc(NC(=O)c4ccc(C#N)cc4)c3)cc2)ccc(C(=O)Nc2ccc(C(=O)O)cc2)c1O	microbial growth	PA14		MIC	> 64 µg/mL
COc1cc(C=CC(=O)CC(c2ccc(N(C)C)cc2)n2ccnc2)ccc1O (centres unmarked)	microbial growth, disc diffusion	ATCC27853	500 µg/mL	inhibition zone	23.3 mm
O=c1cccccc1SSc1cccccc1=O	microbial growth, broth dilution	ATCC27853		MIC80	> 71.4 µM
CN[C@H](CC(C)C)C(=O)N[C@H]1C(=O)N[C@@H](CC(N)=O)C(=O)N[C@H]2C(=O)N[C@H]3C(=O)N[C@H](C(=O)N[C@H](C(=O)O)c4cc(O)cc(O)c4-c4cc3ccc4O)[C@H](O)c3ccc(c(Cl)c3)Oc3cc2cc(c3O[C@@H]2O[C@H](CO)[C@@H](O)[C@H](O)[C@H]2O[C@H]2C[C@](C)(N)[C@H](O)[C@H](C)O2)Oc2ccc(cc2Cl)[C@H]1O	microbial killing, broth dilution	ATCC9027		MBC	> 128 µM
CC(C)c1ccc(O)c(=O)cc1	microbial growth, broth dilution	ATCC27853		MIC80	> 71.4 µM
C[C@H]1NCc2cc(-c3ccc4c(=O)c(C(=O)O)cn(C5CC5)c4c3OC(F)F)ccc21	microbial growth, broth dilution		clinical isolate	MIC50	2 µg/mL (≈ 4.69 µM)
CCCCCC(=O)Oc1c(C)c(O)c(C(=O)/C=C/c2ccccc2)c(OC)c1C	microbial killing, broth dilution	ATCC27853		MBC	> 5000 µg/mL
CC1(C)S[C@@H]2[C@H](NC(=O)[C@H](N)c3ccccc3)C(=O)N2[C@H]1C(=O)O	microbial growth, well diffusion	PAO1	200 µM	inhibition zone	8 mm
CC1(C)S[C@@H]2[C@H](NC(=O)[C@H](N)c3ccc(O)cc3)C(=O)N2[C@H]1C(=O)O	microbial growth, disc diffusion	ATCC27853	250 µg/mL	inhibition zone	9.38 mm
CC(C)Oc1c(NC(=O)c2ccc(NC(=O)[C@H](CC(N)=O)NC(=O)c3ccc(NC(=O)c4ccc(C5(C(F)(F)F)N=N5)cc4)cc3)cc2)ccc(C(=O)Nc2ccc(C(=O)O)cc2)c1O	microbial growth	PA14		MIC	> 64 µg/mL
COc1c(C)c(OC(C)=O)c(C)c(OC(C)=O)c1C(=O)/C=C/c1ccccc1	microbial killing, broth dilution	ATCC27853		MBC	> 5000 µg/mL

SMILES	test	system	setting	endpoint	value
CC1(C)S[C@@H]2[C@H](NC(=O)C(C(=O)O)c3ccccc3)C(=O)N2[C@H]1C(=O)O (some centres unmarked)	microbial growth, well diffusion	PAO1	200 µM	inhibition zone	9.3 mm
O=c1[nH]cc(F)c(=O)[nH]1	microbial killing, broth dilution		48 h	MBC	8 µg/mL
O=C(Sc1cccccc1=O)c1cccc(C(F)(F)F)c1	microbial growth, broth dilution	ATCC27853		MIC80	> 71.4 µM
CCCCCCCCCCCCCC(O)CC(O)CO (centres unmarked)	microbial growth, broth dilution	ATCC27853		IC50	> 200 µg/mL
COc1c(C)c(OC(C)=O)c(C)c(O)c1C(=O)/C=C/c1ccccc1	microbial killing, broth dilution	ATCC27853		MBC	> 5000 µg/mL
CC(C)Oc1c(NC(=O)c2ccc(NC(=O)[C@H](CC(N)=O)NC(=O)c3ccc(-c4nn[nH]c4-c4ccc(C#N)cc4)cc3)cc2)ccc(C(=O)Nc2ccc(C(=O)O)cc2)c1O	microbial growth	PA14		MIC	> 64 µg/mL
CC1(C)SC2C(NC(=O)C(NC(=O)C3=C(O)C(Cc4ccsc4)NC3=O)c3ccccc3)C(=O)N2C1C(=O)O (centres unmarked)	microbial growth, well diffusion	PAO1	200 µM	inhibition zone	11 mm
CCCC(=O)Oc1c(C)c(O)c(C(=O)/C=C/c2ccccc2)c(OC)c1C	microbial killing, broth dilution	ATCC27853		MBC	> 5000 µg/mL
C#CCCCCCCCCCCCC(O)CC(O)CO (centres unmarked)	microbial growth, broth dilution	ATCC27853		IC50	> 200 µg/mL
Cc1cc(N)c2ccccc2[n+]1CCCCCCCCCC[n+]1c(C)cc(N)c2ccccc21	microbial growth, disc diffusion		50 µg/disc	inhibition zone	0 mm
CC(C)Oc1c(NC(=O)c2ccc(NC(=O)[C@H](CC(N)=O)NC(=O)c3ccc(NC(=O)c4ccccc4)cc3)cc2)ccc(C(=O)Nc2ccc(C(=O)O)cc2)c1O	microbial growth	PA14		MIC	> 64 µg/mL
COc1c(C)c(OS(=O)(=O)c2ccc3ccccc3c2)c(C)c(OS(=O)(=O)c2ccc3ccccc3c2)c1C(=O)/C=C/c1ccccc1	microbial killing, broth dilution	ATCC27853		MBC	> 5000 µg/mL
O=C(O)c1cn(C2CC2)c2cc(N3CCNCC3)c(F)cc2c1=O	microbial growth, disc diffusion		100 µg/mL, 24 h	inhibition zone	16 mm
COc1c(C)c(OC)c(C(=O)/C=C/c2ccccc2)c(OC)c1C	microbial killing, broth dilution	ATCC27853		MBC	> 5000 µg/mL
COc1cc(C=Cc2cc(-c3ccc(N(C)C)cc3)nc(O)n2)ccc1O	microbial growth, disc diffusion	ATCC27853	500 µg/mL	inhibition zone	7.67 mm
COc1c(C)c(OC(=O)c2ccccc2)c(C)c(O)c1C(=O)/C=C/c1ccccc1	microbial killing, broth dilution	ATCC27853		MBC	> 5000 µg/mL
COc1cc(C=CC(=O)CC(c2ccc([N+](=O)[O-])cc2)n2ccnc2)ccc1O (centres unmarked)	microbial growth, disc diffusion	ATCC27853	250 µg/mL	inhibition zone	6 mm
